Screens as filed in PubChem BioAssay.
mIAP block = mouse IAP inhibition; inhibition, % at 10 µM; purified mouse IAP, CDP-Star luminescence, 30 min; 0.2% of 330,000 active;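 active means inhibition of at least 40% at 10 µM in the primary screen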;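 further: plate controls were DMSO with enzyme for no effect and no enzyme wells for full effect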
bIAP act = intestinal alkaline phosphatase (bovine) activation; purified bovine IAP, CDP-star luminescence, 30 min; stronger effect = higher value; fold of DMSO-control signal, blank-subtracted; activation factor at 20 µM; 0.17% of 200,000 active; AID 1016;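 active means activation factor of 2 or more at 20 µM, a signal rise over negative controls twice the positive control's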
bIAP inh = intestinal alkaline phosphatase (bovine) inhibition; purified bovine IAP, CDP-star luminescence, 30 min; inhibition, % at 20 µM; 190,000 tested, under 10 active; AID 1019;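 active means over 50% inhibition of intestinal alkaline phosphatase at 20 µM in the single-dose screen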
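Assay system: bovine IAP enzyme; medium: DEA buffer 100 mM, pH 9.8, with MgCl2 1.0 mM, ZnCl2 0.02 mM; doses: 20 µM single dose; incubation: enzyme reaction for 30 min at room temperature; detection: CDP-star luminescence signal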
hIAP inh = blocks human intestinal alkaline phosphatase. inhibition, % at 10 µM. 0.12% of 330,000 active. P09923. purified IAP, CDP-Star luminescence, 30 min. AID 2544;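 active means inhibition reaching a set limit with compound at 10 µM in the primary screen, cut at about 35% in these data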;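 further: plate controls were DMSO wells with enzyme for no effect and no-enzyme buffer wells for full effect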
Target sequence (P09923 whole entry, looked up): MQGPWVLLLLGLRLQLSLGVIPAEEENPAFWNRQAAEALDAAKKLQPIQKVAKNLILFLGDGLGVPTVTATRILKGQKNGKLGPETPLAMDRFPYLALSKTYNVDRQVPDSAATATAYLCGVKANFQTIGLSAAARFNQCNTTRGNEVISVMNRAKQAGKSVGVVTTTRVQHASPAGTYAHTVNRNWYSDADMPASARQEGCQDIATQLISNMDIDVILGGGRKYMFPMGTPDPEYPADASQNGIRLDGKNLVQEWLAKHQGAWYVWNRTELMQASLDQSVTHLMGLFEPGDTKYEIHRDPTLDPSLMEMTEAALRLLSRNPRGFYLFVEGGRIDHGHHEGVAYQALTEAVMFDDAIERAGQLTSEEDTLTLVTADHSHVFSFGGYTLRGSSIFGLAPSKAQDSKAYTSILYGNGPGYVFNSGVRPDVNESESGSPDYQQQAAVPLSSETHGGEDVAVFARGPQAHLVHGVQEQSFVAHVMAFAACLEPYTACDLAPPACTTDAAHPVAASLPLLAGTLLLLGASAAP
hIAP activ = increases human intestinal alkaline phosphatase activity. purified human IAP, CDP-Star luminescence, 30 min; stronger effect = higher value; 1 = vehicle-only enzyme, 0 = enzyme-free background. AID 2524. activation factor at 10 µM. P09923. 0.16% of 330,000 active;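 active means activation factor of the enzyme at least 2-fold when tested at 20 µM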
mIAP act = increases mouse intestinal alkaline phosphatase activity. muIAP, CDP-Star luminescence, 30 min; stronger effect = higher value; 1 = vehicle-only enzyme signal, 0 = enzyme-free wells. activation factor at 10 µM. 0.24% of 330,000 active;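 active means activation factor of at least 2 at 20 µM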
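Assay system: mouse IAP enzyme; Reagent: CDP-Star chemiluminescent phosphatase substrate; Compound: DMSO-dissolved test compounds; Incubation: 30 min, room temperature; Technique: luminescence from enzymatic CDP-Star hydrolysis; Controls: DMSO-only wells and no-enzyme negative control.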
Numbers without * were called inactive. A selection: hits, their analogues and other compounds. The true share with any hit is near 0.77%.

How did CSc1ncccc1C(=O)NCc1nnc2ccccn12 do in these assays?
mIAP block: -2.4; hIAP inh: 12.1; hIAP activ: 0.879; mIAP act: 1.02

What do the screens show for `C[C@@H]1CN([C@H](C)CO)C(=O)c2cc(NC(=O)C3CCCCC3)ccc2O[C@@H]1CN(C)Cc1ccc(C(F)(F)F)cc1`?
mIAP block: -7.4; hIAP inh: 10.5; hIAP activ: 0.895; mIAP act: 1.07

How did Cc1ccc(S(=O)(=O)/N=C2/NC(=O)/C(=C\c3ccccc3)S2)cc1 do in these assays?
mIAP block: 2.8; hIAP inh: -8.1; hIAP activ: 1.08; mIAP act: 0.972

What do the screens show for `CC1CC(C)(C)NCCNC(C)CC(C)(C)NCCN1` (configuration not stated)?
mIAP block: -18.3; bIAP act: 2.8*; bIAP inh: -176.9; hIAP inh: -4.5; hIAP activ: 1.04; mIAP act: 1.18

How did Cc1ccccc1CN1CCC(CNC(=O)Nc2ccc(F)cc2F)CC1 do in these assays?
mIAP block: -37.9; hIAP inh: -15.5; hIAP activ: 1.16; mIAP act: 1.38

How did O=C1c2c(O)cc(O)cc2O[C@@]12c1c(cc(O)c3c1O[C@H](c1ccc(O)cc1)[C@@H](O)C3)O[C@@H]2c1ccc(O)cc1 do in these assays?
mIAP block: 41.2*; bIAP act: 1; bIAP inh: 1.2; hIAP inh: 7.4; hIAP activ: 0.926; mIAP act: 0.588

What do the screens show for `COC(=O)c1sccc1NC(=O)Nc1cccc([N+](=O)[O-])c1`?
mIAP block: 66.3*; hIAP inh: -5.3; hIAP activ: 1.05; mIAP act: 0.337

How did CC(C)N=c1cc2n(-c3ccc(Cl)cc3)c3ccccc3nc-2cc1Nc1ccc(Cl)cc1 do in these assays?
mIAP block: 34.6; hIAP inh: 38.8*; hIAP activ: 0.612; mIAP act: 0.654

Results for Cc1ccc(N/C(N)=N/c2nc(CSc3nnc(C)s3)cc(=O)[nH]2)c(C)c1 ?
mIAP block: -7.7; bIAP act: 2.1*; bIAP inh: -110.7; hIAP inh: -67.0; hIAP activ: 1.67; mIAP act: 1.08

Results for COc1ccc(C(=O)O)c(O)c1 ?
mIAP block: 3.3; hIAP inh: 0.1; hIAP activ: 0.999; mIAP act: 0.967

How did C[C@@H]1CN([C@@H](C)CO)C(=O)Cc2cc(NS(=O)(=O)c3ccccc3)ccc2O[C@H]1CN(C)S(C)(=O)=O do in these assays?
mIAP block: -2.0; hIAP inh: -10.3; hIAP activ: 1.1; mIAP act: 1.02

What do the screens show for `O=C(CCCN1C(=O)/C(=C\c2ccco2)SC1=S)Nc1ccc2ccccc2c1`?
mIAP block: 41.2*; bIAP act: 0.9; bIAP inh: 9.2; hIAP inh: 1.1; hIAP activ: 0.989; mIAP act: 0.588

Results for Clc1ccc(/C=N/Nc2ncnc3nc[nH]c23)cc1 ?
mIAP block: -0.7; hIAP inh: -123.0; hIAP activ: 2.23*; mIAP act: 1.01

How did COc1cc(NC2c3ncccc3C(=O)N2Cc2ccco2)cc(OC)c1OC (configuration not stated) do in these assays?
mIAP block: 10.5; bIAP act: 1.1; bIAP inh: -6.9; hIAP inh: -1.2; hIAP activ: 1.01; mIAP act: 0.895

Results for COc1ccc(CNC(=S)Nc2cccc(Cl)c2)cc1 ?
mIAP block: -172.3; hIAP inh: 17.4; hIAP activ: 0.826; mIAP act: 2.72*

How did Clc1ccc(N2N=C(c3cccs3)CC2c2ccco2)cc1 (configuration not stated) do in these assays?
mIAP block: -89.8; bIAP act: 1.3; bIAP inh: -28.0; hIAP inh: 5.7; hIAP activ: 0.943; mIAP act: 1.9

How did Clc1ccc(-n2nnc(-c3cccnc3Cl)n2)cc1Cl do in these assays?
mIAP block: 49.2*; bIAP act: 0.9; bIAP inh: 9.7; hIAP inh: 4.7; hIAP activ: 0.953; mIAP act: 0.508

What do the screens show for `CC(=O)Nc1ccc(S(=O)(=O)N(C)CC(=O)OC(C)C(=O)NC2CCCCC2)cc1` (configuration not stated)?
mIAP block: 3.4; hIAP inh: 2.5; hIAP activ: 0.975; mIAP act: 0.966

What do the screens show for `COc1cc(CNCc2ccccn2)ccc1OCc1ccc(Cl)cc1`?
mIAP block: -13.5; bIAP act: 0.9; bIAP inh: 11.9; hIAP inh: -20.0; hIAP activ: 1.2; mIAP act: 1.14

How did CN1CCS/C1=C\C=C1/SC(=S)N(CC(=O)O)C1=O do in these assays?
bIAP act: 0.4

How did O=C1/C(=C/c2cccc([N+](=O)[O-])c2)Oc2cc(O)ccc21 do in these assays?
mIAP block: -2.0; hIAP inh: 3.8; hIAP activ: 0.962; mIAP act: 1.02

How did COc1ccc(F)cc1S(=O)(=O)Nc1ccncc1 do in these assays?
mIAP block: -6.8; hIAP inh: -21.9; hIAP activ: 1.22; mIAP act: 1.07

How did NC(=O)c1ccc(NC(=O)CSc2nnc(-c3ccc4c(c3)OCO4)o2)cc1 do in these assays?
mIAP block: 5.6; hIAP inh: -11.7; hIAP activ: 1.12; mIAP act: 0.944

Results for Cc1cccnc1CN1CCN(Cc2nc(Cc3cccc(F)c3)no2)CC1 ?
mIAP block: -2.7; bIAP act: 0.9; bIAP inh: 6.7; hIAP inh: -0.8; hIAP activ: 1.01; mIAP act: 1.03

How did O=C(CCl)N(c1ccccc1)C1CCCCC1 do in these assays?
mIAP block: -14.0; bIAP act: 1.2; bIAP inh: -18.5; hIAP inh: 6.8; hIAP activ: 0.932; mIAP act: 1.14

Results for O=C(Cc1ccccc1Cl)Nc1cccc(S(=O)(=O)N2CCCCCC2)c1 ?
mIAP block: -113.1; hIAP inh: -7.4; hIAP activ: 1.07; mIAP act: 2.13*

How did C[C@@H]1CN([C@@H](C)CO)C(=O)Cc2cc(NC(=O)Nc3cccc4ccccc34)ccc2O[C@@H]1CN(C)Cc1ccc(C(F)(F)F)cc1 do in these assays?
mIAP block: -114.2; hIAP inh: -1.1; hIAP activ: 1.01; mIAP act: 2.14*

What do the screens show for `COc1ccc(NC(=O)CN(C)S(=O)(=O)c2ccc3[nH]c(=O)oc3c2)cc1`?
mIAP block: 14.5; hIAP inh: -5.1; hIAP activ: 1.05; mIAP act: 0.855
